Laboratory results reported in article PMC7468319 (Acta Pharmacologica Sinica, 2019).

Experiments:
BTK [1] = test: Western blot, phosphorylation of BTK at Tyr223 in TMD8 cells; assay type: cell-based, human; conditions: Tyr223, 4 h
BTK [2] = target: BTK (Homo sapiens, UniProt Q06187); assay type: biochemical
TMD8 cells = test: Annexin V-FITC apoptosis analysis by flow cytometry; assay type: cell-based, human; conditions: TMD8, 72 h, untreated control 12.77%
[3] = tested on: Rb, phosphorylated Rb, and cyclin D1; test: Western blot of G1 phase related proteins; assay type: cell-based, human; conditions: TMD8, 48 h
PARP and caspase 3 = test: Western blot of cleaved PARP and cleaved caspase 3; assay type: cell-based, human; conditions: TMD8, Western blot
EGFR [4] = target: T1, EGFR (Homo sapiens, UniProt P00533); test: Kinase selectivity ELISA at 1000 nM, EGFR; assay type: biochemical
Method in brief: (§1)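 ELISA-based kinase activity assay using commercially sourced recombinant kinases, with absorbance read at 490 nm. Each test compound was profiled at 1000 nM against a panel of 35 kinases, and percent inhibition was determined for each kinase.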

ErbB2 = ErbB2 (Homo sapiens, UniProt P04626); test: Kinase selectivity ELISA at 1000 nM, ErbB2; assay type: biochemical
Method in brief: as §1

ErbB4 = ErbB4 (Homo sapiens, UniProt Q15303); test: Kinase selectivity ELISA at 1000 nM, ErbB4; assay type: biochemical
Method in brief: as §1

ITK = target: T2, ITK (Homo sapiens, UniProt Q08881); test: Kinase selectivity ELISA at 1000 nM, ITK; assay type: biochemical
T2 sequence (Q08881 1-620): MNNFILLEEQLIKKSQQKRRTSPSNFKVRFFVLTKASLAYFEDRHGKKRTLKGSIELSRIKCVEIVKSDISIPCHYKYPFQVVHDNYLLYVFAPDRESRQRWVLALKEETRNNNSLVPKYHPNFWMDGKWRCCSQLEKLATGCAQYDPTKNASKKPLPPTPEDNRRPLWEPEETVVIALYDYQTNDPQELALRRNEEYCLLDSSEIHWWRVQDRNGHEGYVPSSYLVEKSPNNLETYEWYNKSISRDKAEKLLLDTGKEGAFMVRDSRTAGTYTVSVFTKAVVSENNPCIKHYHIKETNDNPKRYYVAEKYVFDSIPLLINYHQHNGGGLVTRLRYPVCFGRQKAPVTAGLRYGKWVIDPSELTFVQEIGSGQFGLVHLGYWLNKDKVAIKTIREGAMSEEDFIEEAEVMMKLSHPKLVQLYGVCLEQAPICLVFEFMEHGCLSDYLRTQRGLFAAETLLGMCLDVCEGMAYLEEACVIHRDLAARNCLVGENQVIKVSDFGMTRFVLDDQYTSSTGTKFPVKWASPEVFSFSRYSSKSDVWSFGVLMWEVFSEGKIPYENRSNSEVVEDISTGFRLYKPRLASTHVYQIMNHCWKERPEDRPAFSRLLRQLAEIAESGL
Method in brief: as §1

panel of 35 kinases = test: Kinase selectivity profile, panel of 35 kinases; assay type: biochemical; conditions: 1000 nM
Method in brief: as §1

EGFR [5] = target: T1, EGFR; conditions: read-out: IC50 against EGFR; in vitro enzymatic activity; cited from earlier work

Chain of BTK (Homo sapiens, UniProt Q06187) (Q06187 whole entry): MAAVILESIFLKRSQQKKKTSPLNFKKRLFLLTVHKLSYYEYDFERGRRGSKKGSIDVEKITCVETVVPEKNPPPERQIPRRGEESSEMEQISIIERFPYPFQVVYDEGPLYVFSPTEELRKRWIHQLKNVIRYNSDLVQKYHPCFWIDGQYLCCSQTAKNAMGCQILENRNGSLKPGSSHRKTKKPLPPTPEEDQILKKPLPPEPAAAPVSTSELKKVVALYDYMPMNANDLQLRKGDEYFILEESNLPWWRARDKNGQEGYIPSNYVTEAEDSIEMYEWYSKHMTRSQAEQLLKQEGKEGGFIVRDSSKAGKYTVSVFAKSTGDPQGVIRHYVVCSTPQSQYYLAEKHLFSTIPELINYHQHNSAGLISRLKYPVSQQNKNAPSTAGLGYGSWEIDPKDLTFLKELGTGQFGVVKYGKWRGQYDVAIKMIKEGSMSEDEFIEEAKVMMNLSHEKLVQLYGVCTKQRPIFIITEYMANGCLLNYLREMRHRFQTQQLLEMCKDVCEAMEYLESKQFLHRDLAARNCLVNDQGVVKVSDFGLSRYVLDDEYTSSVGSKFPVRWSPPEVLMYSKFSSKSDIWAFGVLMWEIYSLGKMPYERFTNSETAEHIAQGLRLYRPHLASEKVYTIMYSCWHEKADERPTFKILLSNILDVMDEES
T1 sequence (P00533 25-1210): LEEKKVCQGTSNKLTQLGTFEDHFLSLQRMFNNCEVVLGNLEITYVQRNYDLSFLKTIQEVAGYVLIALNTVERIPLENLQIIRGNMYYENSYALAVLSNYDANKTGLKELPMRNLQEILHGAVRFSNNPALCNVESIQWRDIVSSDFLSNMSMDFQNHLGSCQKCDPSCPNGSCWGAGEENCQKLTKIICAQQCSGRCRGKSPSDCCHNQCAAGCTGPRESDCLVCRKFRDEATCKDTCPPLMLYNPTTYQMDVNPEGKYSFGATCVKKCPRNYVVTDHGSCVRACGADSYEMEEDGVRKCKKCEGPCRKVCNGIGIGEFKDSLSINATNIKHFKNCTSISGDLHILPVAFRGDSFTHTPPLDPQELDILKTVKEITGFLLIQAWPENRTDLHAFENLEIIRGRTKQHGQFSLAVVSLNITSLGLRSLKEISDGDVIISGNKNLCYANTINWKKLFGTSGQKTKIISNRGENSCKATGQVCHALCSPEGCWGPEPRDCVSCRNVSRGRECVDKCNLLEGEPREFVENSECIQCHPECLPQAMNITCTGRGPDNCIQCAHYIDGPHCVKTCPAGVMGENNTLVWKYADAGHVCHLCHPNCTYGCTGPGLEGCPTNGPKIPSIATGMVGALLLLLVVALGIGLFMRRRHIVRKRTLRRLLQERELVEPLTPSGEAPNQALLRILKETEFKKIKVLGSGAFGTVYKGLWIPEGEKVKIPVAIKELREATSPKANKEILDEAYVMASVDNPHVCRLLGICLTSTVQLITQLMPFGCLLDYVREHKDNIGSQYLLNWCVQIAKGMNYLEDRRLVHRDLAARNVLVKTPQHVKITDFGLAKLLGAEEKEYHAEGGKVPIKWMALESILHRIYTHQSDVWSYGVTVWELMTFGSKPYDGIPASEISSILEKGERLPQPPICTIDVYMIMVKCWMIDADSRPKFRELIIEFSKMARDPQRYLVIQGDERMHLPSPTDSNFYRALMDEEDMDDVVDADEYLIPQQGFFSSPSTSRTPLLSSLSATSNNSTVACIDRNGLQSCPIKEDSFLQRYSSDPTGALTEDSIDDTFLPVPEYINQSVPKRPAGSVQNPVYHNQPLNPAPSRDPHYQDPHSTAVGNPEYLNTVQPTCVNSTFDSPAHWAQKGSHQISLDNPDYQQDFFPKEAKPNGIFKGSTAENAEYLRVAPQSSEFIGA
Chain of ErbB2 (P04626 23-1255): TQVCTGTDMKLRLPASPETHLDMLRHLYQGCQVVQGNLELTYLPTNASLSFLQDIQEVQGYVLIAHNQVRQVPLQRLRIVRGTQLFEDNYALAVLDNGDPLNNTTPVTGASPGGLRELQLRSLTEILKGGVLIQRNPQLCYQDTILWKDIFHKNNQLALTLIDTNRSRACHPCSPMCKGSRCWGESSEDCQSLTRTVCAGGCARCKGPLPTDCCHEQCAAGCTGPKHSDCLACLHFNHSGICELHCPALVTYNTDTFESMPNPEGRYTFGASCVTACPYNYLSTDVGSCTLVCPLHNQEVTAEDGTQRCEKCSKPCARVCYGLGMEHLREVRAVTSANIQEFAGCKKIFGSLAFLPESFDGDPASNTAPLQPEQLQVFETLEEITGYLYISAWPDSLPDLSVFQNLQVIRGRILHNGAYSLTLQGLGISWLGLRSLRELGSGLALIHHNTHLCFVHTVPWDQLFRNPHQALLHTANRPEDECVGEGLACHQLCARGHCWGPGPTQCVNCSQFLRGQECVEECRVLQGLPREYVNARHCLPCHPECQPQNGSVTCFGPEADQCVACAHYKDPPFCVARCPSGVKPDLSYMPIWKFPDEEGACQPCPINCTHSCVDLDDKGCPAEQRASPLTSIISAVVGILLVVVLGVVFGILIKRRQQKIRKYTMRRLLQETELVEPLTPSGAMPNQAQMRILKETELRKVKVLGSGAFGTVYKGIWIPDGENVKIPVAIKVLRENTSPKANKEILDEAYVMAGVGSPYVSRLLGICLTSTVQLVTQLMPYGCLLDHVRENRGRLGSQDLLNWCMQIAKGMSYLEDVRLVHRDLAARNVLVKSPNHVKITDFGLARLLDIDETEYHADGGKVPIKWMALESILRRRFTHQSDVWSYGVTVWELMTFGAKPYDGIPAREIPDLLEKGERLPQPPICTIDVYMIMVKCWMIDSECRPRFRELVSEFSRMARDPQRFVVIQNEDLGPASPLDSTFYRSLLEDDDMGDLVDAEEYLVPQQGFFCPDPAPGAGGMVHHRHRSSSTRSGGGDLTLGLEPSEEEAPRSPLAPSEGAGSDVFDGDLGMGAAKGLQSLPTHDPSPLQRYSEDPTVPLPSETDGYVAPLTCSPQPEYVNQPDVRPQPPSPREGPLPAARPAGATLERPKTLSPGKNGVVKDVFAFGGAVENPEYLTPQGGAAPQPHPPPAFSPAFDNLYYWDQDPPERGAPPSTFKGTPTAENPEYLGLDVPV

SMILES	phosphorylation of BTK in TMD8 cells (BTK [1])	selectivity for BTK than for EGFR (BTK [2]; IC50 EGFR vs IC50 BTK)	IC50 (BTK [2]; read-out: IC50 against BTK, ELISA-based kinase assay)	apoptosis rate (TMD8 cells; 10 nM)	apoptosis rate (TMD8 cells; 100 nM)	apoptosis rate (TMD8 cells; 1000 nM)	levels of Rb, phosphorylated Rb, and cyclin D1 proteins [3]	cleavage of PARP and caspase 3 proteins (PARP and caspase 3)	inhibition of EGFR (EGFR [4])	inhibition of ErbB2 (ErbB2)	inhibition of ErbB4 (ErbB4)	inhibition of ITK (ITK)	inhibition of the other kinases tested (panel of 35 kinases)	number of kinases with greater than 50% inhibition (panel of 35 kinases)	IC50 (EGFR [5])
CC#CC(=O)N1CCC[C@H]1c1nc(-c2ccc(C(=O)Nc3ccccn3)cc2)c2c(N)nccn12 [ACP-196, acalabrutinib]	effectively suppressed	–	–	–	–	–	–	–	–	–	–	–	–	–	–
C=CC(=O)Nc1cccc(N2C(=O)OC(C)c3cnc(Nc4ccc(N5CCN(C)CC5)cc4OC)nc32)c1 (centres unmarked) [Compound 2, N-(3-(7-((2-methoxy-4-(4-methylpiperazin-1-yl)phenyl)amino)-4-methyl-2-oxo-2H-pyrimido[4,5-d][1,3]oxazin-1(4H)-yl)phenyl)acrylamide]	effectively suppressed	greater than 6 fold	7 nM	44.46%	57.95%	69.46%	reduction	increased in a dose-dependent manner	greater than 50%	greater than 50%	greater than 50%	greater than 50%	did not appreciably inhibit	seven	47.4 nM
C=CC(=O)N1CCC[C@@H](n2nc(-c3ccc(Oc4ccccc4)cc3)c3c(N)ncnc32)C1 [ibrutinib]	effectively suppressed	–	–	–	–	–	–	–	–	–	–	–	–	–	–
